Data as given in ChEMBL document CHEMBL4725388, “Characterization of Aminobenzylphenols as Protein Disulfide Isomerase Inhibitors in Glioblastoma Cell Lines” (J Med Chem, 2020).

How the values were obtained:
[1] = target: Protein disulfide-isomerase (Homo sapiens, UniProt P07237); assay: Inhibition of recombinant human wild-type N-terminal His-tagged PDIA1 expressed in Escherichia coli strain BL21(DE3) using bovine insulin as substrate preincubated for 1 hr followed by substrate addition
Summary of the method: (§1)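 IC50 from dose-response curves; PDI reductase assay for enzyme, MTT in U-87 MG cells for cytotoxicity; mean ± SD of at least three independent experiments.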

U-87 MG = assay: Cytotoxicity against human U-87 MG cells assessed as growth inhibition measured after 72 hrs by MTT assay; assay type: functional, cell-based, U-87MG ATCC; summary of the method: as §1

Sequence of Protein disulfide-isomerase (P07237 whole entry): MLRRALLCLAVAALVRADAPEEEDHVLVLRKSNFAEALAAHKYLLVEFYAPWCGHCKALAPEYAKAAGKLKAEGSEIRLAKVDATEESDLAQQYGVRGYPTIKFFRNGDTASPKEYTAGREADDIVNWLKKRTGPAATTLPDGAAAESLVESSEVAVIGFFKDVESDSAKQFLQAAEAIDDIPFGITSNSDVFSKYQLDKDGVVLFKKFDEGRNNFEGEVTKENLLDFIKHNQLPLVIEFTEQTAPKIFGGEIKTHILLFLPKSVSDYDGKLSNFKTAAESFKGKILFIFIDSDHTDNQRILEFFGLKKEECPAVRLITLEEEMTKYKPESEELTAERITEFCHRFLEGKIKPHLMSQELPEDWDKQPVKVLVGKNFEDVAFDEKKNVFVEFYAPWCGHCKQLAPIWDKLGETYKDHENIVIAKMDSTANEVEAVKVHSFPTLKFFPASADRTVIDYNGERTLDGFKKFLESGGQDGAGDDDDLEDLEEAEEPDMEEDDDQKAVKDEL

COc1ccc(C(c2cc3c(cc2O)OCO3)N2CCCCC2)c(OC)c1 (configuration not stated)
IC50 [1]: 2590 nM | IC50 (U-87 MG): > 30000 nM

CNC(=O)NC(c1ccc(F)cc1)c1cc2c(cc1O)OCO2 (configuration not stated)
IC50 [1]: > 30000 nM | IC50 (U-87 MG): > 10000 nM

COc1ccc(C(Nc2cc(C)ccn2)c2ccc3cccnc3c2O)cc1O (configuration not stated)
IC50 [1]: 150 nM | IC50 (U-87 MG): > 10000 nM

Oc1ccc2[nH]ccc2c1C(c1ccc(F)cc1)N1CCCCC1 (configuration not stated)
IC50 [1]: 1810 nM

Oc1cc2c(cc1C(c1ccc(Cl)cc1)N1CCOCC1)OCO2 (configuration not stated)
IC50 [1]: 92 nM | IC50 (U-87 MG): > 30000 nM

COc1cc(C(c2cc3c(cc2O)OCO3)N2CCOCC2)cc(OC)c1OC (configuration not stated)
IC50 [1]: 640 nM | IC50 (U-87 MG): > 10000 nM

Oc1c(C(Nc2ccccn2)c2ccccc2Cl)ccc2cccnc12 (configuration not stated)
IC50 [1]: 500 nM | IC50 (U-87 MG): 9400 nM

O=C(O)c1ccccc1NC(c1ccccc1)c1ccc2cccnc2c1O (configuration not stated)
IC50 [1]: 1480 nM | IC50 (U-87 MG): > 10000 nM

Oc1ccc2[nH]ncc2c1C(c1ccc(-n2cccc2)cc1)N1CCCCC1 (configuration not stated)
IC50 [1]: 290 nM

Oc1c(C(Nc2ccccn2)c2c(Cl)cccc2Cl)ccc2cccnc12 (configuration not stated)
IC50 [1]: 1890 nM | IC50 (U-87 MG): 6900 nM

Cc1ccnc(NC(c2ccc(OCc3ccccc3)cc2)c2ccc3cccnc3c2O)c1 (configuration not stated)
IC50 [1]: 620 nM | IC50 (U-87 MG): 9300 nM

Oc1c(C(c2ccc3c(c2)OC(F)(F)O3)N2CCCCC2)ccc2ccoc12 (configuration not stated)
IC50 [1]: < 200 nM

COc1ccc(C(Nc2ncccn2)c2cc3c(cc2O)OCO3)cc1 (configuration not stated)
IC50 [1]: 1300 nM | IC50 (U-87 MG): > 10000 nM

COc1ccc(C(c2cc3c(cc2O)OCO3)N2CCCCC2)cc1 (configuration not stated)
IC50 [1]: 880 nM | IC50 (U-87 MG): 28300 nM

Cc1ccc(C)c(C(Nc2ccccn2)c2ccc3cccnc3c2O)c1 (configuration not stated)
IC50 [1]: 730 nM | IC50 (U-87 MG): 13800 nM

Oc1cc2c(cc1C(c1ccc(F)cc1)N1CCOCC1)OCO2 (configuration not stated)
IC50 [1]: 230 nM | IC50 (U-87 MG): > 30000 nM

Oc1ccc2[nH]ncc2c1C(c1ccc(-c2nccs2)cc1)N1CCCCC1 (configuration not stated)
IC50 [1]: 340 nM

Oc1cc2c(cc1C(c1ccc3c(c1)OCO3)N1CCCC1)OCO2 (configuration not stated)
IC50 [1]: 23 nM | IC50 (U-87 MG): > 30000 nM

CN(C)c1ccc(C(c2cc3c(cc2O)OCO3)N2CCCC2)cc1 (configuration not stated)
IC50 [1]: < 200 nM | IC50 (U-87 MG): > 30000 nM

Oc1c(C(Nc2ccccc2)c2ccccc2)ccc2cccnc12 (configuration not stated)
IC50 [1]: 110 nM | IC50 (U-87 MG): > 10000 nM

COc1ccc(C(c2cc3c(cc2O)OCO3)n2ccnc2)cc1 (configuration not stated)
IC50 [1]: 620 nM | IC50 (U-87 MG): > 10000 nM

Oc1c(C(Nc2ccccn2)c2ccccc2F)ccc2cccnc12 (configuration not stated)
IC50 [1]: 470 nM | IC50 (U-87 MG): > 10000 nM

Oc1cc2c(cc1C(Nc1ncccn1)c1ccc(F)cc1)OCO2 (configuration not stated)
IC50 [1]: 12700 nM | IC50 (U-87 MG): > 10000 nM

CCc1ccc(C(Nc2cc(C)ccn2)c2ccc3cccnc3c2O)cc1 (configuration not stated)
IC50 [1]: 5390 nM | IC50 (U-87 MG): 8900 nM

Oc1ccc2scnc2c1C(c1ccc(F)cc1)N1CCCCC1 (configuration not stated)
IC50 [1]: > 100000 nM

COc1cc(C(Nc2ncccn2)c2cc3c(cc2O)OCO3)cc(OC)c1O (configuration not stated)
IC50 [1]: 2200 nM | IC50 (U-87 MG): > 10000 nM

COc1ccc(C(c2cc3c(cc2O)OCO3)N2CCCC2)cc1 (configuration not stated)
IC50 [1]: 1520 nM | IC50 (U-87 MG): 22600 nM

Cc1cc(C)c(C(Nc2ccccn2)c2ccc3cccnc3c2O)c(C)c1 (configuration not stated)
IC50 [1]: 190 nM | IC50 (U-87 MG): 10000 nM

Oc1ccc2[nH]ncc2c1C(c1ccc(F)cc1)N1CCCCC1 (configuration not stated)
IC50 [1]: 350 nM

COc1ccccc1NC(c1ccccc1)c1ccc2cccnc2c1O (configuration not stated)
IC50 [1]: 390 nM | IC50 (U-87 MG): > 10000 nM

Oc1cc2c(cc1C(c1ccc(F)cc1)N1CCCCC1)OCO2 (configuration not stated)
IC50 [1]: 270 nM | IC50 (U-87 MG): > 30000 nM

CN(C)c1cccc(C(c2ccc(F)cc2)N2CCCCC2)c1O (configuration not stated)
IC50 [1]: > 30000 nM

Oc1ccc2nccnc2c1C(c1ccc(F)cc1)N1CCCCC1 (configuration not stated)
IC50 [1]: > 100000 nM

Oc1c(C(c2ccc(F)cc2)N2CCCCC2)ccc2nccnc12 (configuration not stated)
IC50 [1]: 660 nM

Oc1c(C(c2ccc3c(c2)CCC3)N2CCCCC2)ccc2ccoc12 (configuration not stated)
IC50 [1]: 410 nM

Oc1c(C(c2ccc(C(F)(F)F)cc2)N2CCCCC2)ccc2ccoc12 (configuration not stated)
IC50 [1]: 300 nM

COc1cc(OC)c(C(c2cc3c(cc2O)OCO3)N2CCOCC2)c(OC)c1 (configuration not stated)
IC50 [1]: 980 nM | IC50 (U-87 MG): 13600 nM

Oc1ccc2[nH]ncc2c1C(c1ccc(-c2cncnc2)cc1)N1CCCCC1 (configuration not stated)
IC50 [1]: 830 nM

Oc1cc2c(cc1C(c1ccc(F)cc1)N1CCCCC1)CCCC2 (configuration not stated)
IC50 [1]: > 100000 nM

Oc1ccc2ccncc2c1C(c1ccc(F)cc1)N1CCCCC1 (configuration not stated)
IC50 [1]: 10200 nM

Oc1c(C(c2ccc(F)cc2)N2CCCCC2)ccc2c1OCO2 (configuration not stated)
IC50 [1]: 2830 nM

Cc1ccnc(NC(c2ccccc2Cl)c2ccc3cccnc3c2O)c1 (configuration not stated)
IC50 [1]: > 40000 nM | IC50 (U-87 MG): 9900 nM

COc1cc(C(Nc2ccc(C)cn2)c2ccc3cccnc3c2O)cc(OC)c1O (configuration not stated)
IC50 [1]: 180 nM | IC50 (U-87 MG): 7400 nM

Cc1ccc(C(Nc2ccccn2)c2ccc3cccnc3c2O)cc1 (configuration not stated)
IC50 [1]: 460 nM | IC50 (U-87 MG): > 10000 nM

COc1ccc(C(c2cc3c(cc2O)OCO3)N2CCCC2)c(OC)c1 (configuration not stated)
IC50 [1]: 360 nM | IC50 (U-87 MG): > 30000 nM

CN(C)c1ccc(C(c2cc3c(cc2O)OCO3)N2CCCCC2)cc1 (configuration not stated)
IC50 [1]: 1270 nM | IC50 (U-87 MG): 24700 nM

CC(=O)c1cc2ccc(C(c3ccc(F)cc3)N3CCCCC3)c(O)c2o1 (configuration not stated)
IC50 [1]: 1230 nM

Oc1cc2c(cc1C(c1ccc3c(c1)OCO3)N1CCOCC1)OCO2 (configuration not stated)
IC50 [1]: < 200 nM | IC50 (U-87 MG): > 30000 nM

CNC(=O)NC(c1cc(OC)c(OC)c(OC)c1)c1cc2c(cc1O)OCO2 (configuration not stated)
IC50 [1]: > 40000 nM | IC50 (U-87 MG): > 10000 nM

Oc1cc2c(cc1C(c1ccc(F)cc1)N1CCCCC1)NCC2 (configuration not stated)
IC50 [1]: 7010 nM

COc1ccc(C(c2cc3c(cc2O)OCO3)N2CCCCC2)cc1OC (configuration not stated)
IC50 [1]: 960 nM | IC50 (U-87 MG): 24800 nM

COc1cc(C(c2cc3c(cc2O)OCO3)N2CCCCC2)cc(OC)c1OC (configuration not stated)
IC50 [1]: 700 nM | IC50 (U-87 MG): > 10000 nM

Cc1ccnc(NC(c2ccc([N+](=O)[O-])cc2)c2ccc3cccnc3c2O)c1 (configuration not stated)
IC50 [1]: 530 nM | IC50 (U-87 MG): 3400 nM

Oc1cccc(C(Nc2ccccn2)c2ccc3cccnc3c2O)c1Cl (configuration not stated)
IC50 [1]: 370 nM | IC50 (U-87 MG): > 10000 nM

Oc1cc(F)ccc1C(c1ccc2ccoc2c1O)N1CCCCC1 (configuration not stated)
IC50 [1]: 1070 nM

Oc1c(C(c2ccc(F)cc2)N2CCCCC2)ccc2c1OCCO2 (configuration not stated)
IC50 [1]: 290 nM

Cc1ccnc(NC(c2ccc3cccnc3c2O)c2c(F)cccc2Cl)c1 (configuration not stated)
IC50 [1]: > 40000 nM | IC50 (U-87 MG): 20600 nM

COc1ccc(C(c2cc3c(cc2O)OCO3)N2CCOCC2)cc1 (configuration not stated)
IC50 [1]: 130 nM | IC50 (U-87 MG): > 10000 nM

Oc1ccc2ncccc2c1C(c1ccc(F)cc1)N1CCCCC1 (configuration not stated)
IC50 [1]: > 30000 nM

Oc1cc2c(cc1C(Nc1ncccn1)c1ccc3c(c1)OCO3)OCO2 (configuration not stated)
IC50 [1]: 1180 nM | IC50 (U-87 MG): > 10000 nM

Oc1c(C(c2ccc(F)cc2)N2CCCCC2)ccc2cncnc12 (configuration not stated)
IC50 [1]: 4860 nM

Oc1ccccc1C(c1cc2c(cc1O)OCO2)N1CCOCC1 (configuration not stated)
IC50 [1]: 340 nM | IC50 (U-87 MG): > 30000 nM

Cc1ccnc(NC(c2ccc(F)cc2)c2ccc3cccnc3c2O)c1 (configuration not stated)
IC50 [1]: 140 nM | IC50 (U-87 MG): > 10000 nM

COc1cc(C(c2cc3c(cc2O)OCO3)N2CCOCC2)ccc1O (configuration not stated)
IC50 [1]: 230 nM | IC50 (U-87 MG): 27100 nM

Oc1cc2c(cc1C(c1ccc(F)cc1)N1CCCC1)OCO2 (configuration not stated)
IC50 [1]: < 200 nM | IC50 (U-87 MG): > 30000 nM

Oc1c(C(c2ccc(F)cc2)N2CCCCC2)ccc2cnccc12 (configuration not stated)
IC50 [1]: 610 nM

Oc1ccc2[nH]ncc2c1C(c1ccc(C(F)(F)F)cc1)N1CCCCC1 (configuration not stated)
IC50 [1]: 710 nM

COc1ccccc1C(c1cc2c(cc1O)OCO2)N1CCOCC1 (configuration not stated)
IC50 [1]: 330 nM | IC50 (U-87 MG): 27700 nM

Cc1ccnc(NC(c2ccccc2C)c2ccc3cccnc3c2O)c1 (configuration not stated)
IC50 [1]: > 40000 nM | IC50 (U-87 MG): > 10000 nM

COc1cc(C(Nc2ccccn2)c2cc3c(cc2O)OCO3)cc(OC)c1O (configuration not stated)
IC50 [1]: 170 nM | IC50 (U-87 MG): > 10000 nM

CNC(=O)NC(c1ccc2c(c1)OCO2)c1cc2c(cc1O)OCO2 (configuration not stated)
IC50 [1]: > 40000 nM | IC50 (U-87 MG): > 10000 nM

Oc1cc2c(cc1C(c1ccc(F)cc1)n1ccnc1)OCO2 (configuration not stated)
IC50 [1]: 670 nM | IC50 (U-87 MG): > 10000 nM

COc1cccc(C(Nc2ncccn2)c2cc3c(cc2O)OCO3)c1O (configuration not stated)
IC50 [1]: 9020 nM | IC50 (U-87 MG): > 10000 nM

Oc1cc2c(cc1C(Nc1ccccn1)c1ccc3c(c1)OCO3)OCO2 (configuration not stated)
IC50 [1]: 72 nM | IC50 (U-87 MG): > 10000 nM

Oc1cc2c(cc1C(c1ccc(F)cc1)N1CCCCC1)OCCO2 (configuration not stated)
IC50 [1]: 670 nM

COc1cccc(C(c2cc3c(cc2O)OC(F)(F)O3)N2CCOCC2)c1OC (configuration not stated)
IC50 [1]: 510 nM

Oc1c(C(c2ccc(F)cc2)N2CCCCC2)ccc2ccoc12 (configuration not stated)
IC50 [1]: 560 nM

Oc1c(C(c2ccc(F)cc2)N2CCCCC2)ccc2scnc12 (configuration not stated)
IC50 [1]: 570 nM

O=[N+]([O-])c1ccc(C(c2c(O)ccc3[nH]ncc23)N2CCCCC2)cc1 (configuration not stated)
IC50 [1]: 520 nM

Oc1c(C(c2ccc(F)cc2)N2CCCCC2)ccc2c1CCC2 (configuration not stated)
IC50 [1]: > 10000 nM

Oc1ccc2cnccc2c1C(c1ccc(F)cc1)N1CCCCC1 (configuration not stated)
IC50 [1]: > 100000 nM
